Experimental data published in ChEMBL document CHEMBL1629520, “Synthesis and optimization of antitubercular activities in a series of 4-(aryloxy)phenyl cyclopropyl methanols” (Eur J Med Chem, 2010).
Values after ≈ are worked out from the molar mass of the structure shown.

Assays:
[1] = tested on: Mycobacterium tuberculosis; experiment: Antitubercular activity against Mycobacterium tuberculosis H37Rv after 30 days by agar microdilution method; assay type: functional
Summary of the method: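 Compound dissolved in DMSO; two-fold dilutions added to Middlebrook 7H10 with OADC in slanted tubes, preincubated 24 h at 37 °C. Tubes then streaked with 5 × 10⁵ bacilli of H37Rv harvested from L–J culture into 0.85% saline with 0.05% Tween-80. Incubated 30 days at 37 °C. MIC is the lowest concentration giving complete inhibition of colonies, judged against drug-free control tubes.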

Vero = experiment: Cytotoxicity against african green monkey Vero cells after 24 hrs by MTS assay; assay type: cell-based; settings: Chlorocebus sabaeus
Summary of the method: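 Vero cells were seeded at 10,000/well in DMEM with antibiotics and 10% FBS and left to adhere overnight at 37 °C, 5% CO₂. […] MTS was then added for 2 h and A490 read, with DMSO wells taken as 100% survival.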

[2] = Cytotoxicity against mouse BMDM after 48 hrs by MTS assay; assay type: cell-based
Summary of the method: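 Mouse bone-marrow cells were flushed into DMEM with 10% FBS, 15% L-929 conditioned supernatant and non-essential amino acids. They were plated at 10⁵/well and cultured 5 days at 37 °C, 5% CO₂, with medium changed every 3rd day. Graded compound concentrations were added in antibiotic-free FBS-DMEM for 48 h. MTS was added for 2 h and A490 read, with DMSO wells taken as 100% survival.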

[3] = Selectivity index, ratio of IC50 for african green monkey Vero cells to MIC for Mycobacterium tuberculosis H37Rv; assay type: functional
Summary of the method: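 Vero cells seeded at 10,000/well in DMEM with antibiotics and 10% FBS, allowed to adhere overnight (37 °C, 5% CO₂). […] MTS added for 2 h, absorbance read at 490 nm, with DMSO wells taken as 100% survival. IC50 divided by H37Rv agar MIC.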

[4] = Selectivity index, ratio of IC50 for mouse BMDM to MIC for Mycobacterium tuberculosis H37Rv; assay type: functional
Summary of the method: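 Bone-marrow cells flushed with DMEM containing 10% FBS, 15% L-929 conditioned supernatant and non-essential amino acids. Seeded at 10⁵/well and grown 5 days, medium changed every 3rd day. Compounds added in antibiotic-free FBS-DMEM for 48 h. MTS added for 2 h, A490 read, DMSO wells taken as 100%. IC50 divided by H37Rv MIC.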

[5] = tested on: Mycobacterium tuberculosis; experiment: Antitubercular activity against Mycobacterium tuberculosis H37Rv infected in mouse BMDM assessed as reduction in intracellular CFU at 5 times MIC after 4 weeks relative to control; assay type: functional; parameters: scale not given: the % may be the effect or the level left
Summary of the method: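 Murine bone-marrow macrophages cultured 5 days, then infected 3 h with 5 × 10⁶ H37Rv in antibiotic-free DMEM/10% FBS. Extracellular bacteria washed off, and compound added at 5× MIC. After 4 days at 37 °C, 5% CO₂, cells lysed with 0.1% saponin. Lysates serially diluted in saline and plated on 7H11; colonies counted after 4 weeks at 37 °C.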

[6] = tested on: Mycobacterium tuberculosis; experiment: Antitubercular activity against Mycobacterium tuberculosis H37Rv infected in swiss mouse assessed as increase in mean survival time at 100 mg/kg, po qd for 28 days measured on day 30; assay type: functional
Summary of the method: (§1)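 Outbred female Swiss mice (18–20 g) infected i.v. via lateral vein with 10⁷ CFU H37Rv; groups of 10 formed next day. Test compound given as aqueous suspension at 100 mg/kg, INH at 25 mg/kg; placebo given to infected controls. All dosing oral, daily for 28 days. Mean survival time and % survivors scored at days 30 and 40; lung bacillary load per g determined on day 30.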

[7] = tested on: Mycobacterium tuberculosis; experiment: Antitubercular activity against drug-susceptible Mycobacterium tuberculosis clinical isolate1 after 30 days by agar microdilution method; assay type: functional
[8] = tested on: Mycobacterium tuberculosis; experiment: Antitubercular activity against drug-susceptible Mycobacterium tuberculosis clinical isolate2 after 30 days by agar microdilution method; assay type: functional
[9] = Chemical stability of the compound in HCl at […] assessed as compound remaining after 3 hrs by HPLC analysis; assay type: physicochemical; settings: HCl solution; read-out: Stability
Summary of the method: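 Compound held in 0.1N HCl (gastric pH) at ambient temperature for up to 3 h and analysed by HPLC on a CN column (250 mm × 4 mm, 5 µm) at 25 ± 3 °C with PDA detection. Intact parent was followed by its peak, and degradation products by their retention times.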

[10] = tested on: Mycobacterium tuberculosis; experiment: Antitubercular activity against Mycobacterium tuberculosis H37Rv infected in swiss mouse assessed as increase in mean survival time at 100 mg/kg, po qd for 28 days measured on day 40; assay type: functional; summary of the method: as §1
[11] = tested on: Mycobacterium tuberculosis; experiment: Antitubercular activity against Mycobacterium tuberculosis H37Rv infected in swiss mouse assessed as decrease in bacilli load in lungs at 100 mg/kg, po qd for 28 days measured on day 30; assay type: functional; summary of the method: as §1
[12] = tested on: Mycobacterium tuberculosis; experiment: Antitubercular activity against Mycobacterium tuberculosis H37Rv infected in swiss mouse assessed as increase mouse survival at 100 mg/kg, po qd for 28 days measured on day 30 relative to control; assay type: functional; summary of the method: as §1
[13] = tested on: Mycobacterium tuberculosis; experiment: Antitubercular activity against Mycobacterium tuberculosis H37Rv infected in swiss mouse assessed as increase mouse survival at 100 mg/kg, po qd for 28 days measured on day 40 relative to control; assay type: functional; summary of the method: as §1
[14] = tested on: Mycobacterium tuberculosis; experiment: Antitubercular activity against Mycobacterium tuberculosis H37Rv infected in swiss mouse assessed as increase mouse survival at 25 mg/kg, po qd for 28 days measured on day 30 relative to control; assay type: functional; summary of the method: as §1
[15] = tested on: Mycobacterium tuberculosis; experiment: Antitubercular activity against Mycobacterium tuberculosis H37Rv infected in swiss mouse assessed as increase in mean survival time at 25 mg/kg, po qd for 28 days measured on day 30 relative to control; assay type: functional; summary of the method: as §1
[16] = tested on: Mycobacterium tuberculosis; experiment: Antitubercular activity against Mycobacterium tuberculosis H37Rv infected in swiss mouse assessed as increase in mean survival time at 25 mg/kg, po qd for 28 days measured on day 40; assay type: functional; summary of the method: as §1
[17] = tested on: Mycobacterium tuberculosis; experiment: Antitubercular activity against Mycobacterium tuberculosis H37Rv infected in swiss mouse assessed as increase mouse survival at 25 mg/kg, po qd for 28 days measured on day 40 relative to control; assay type: functional; summary of the method: as §1

Work on `COc1cc(COc2ccc(C(O)C3CC3)cc2)ccc1OCCN1CCCCC1` (stereo not drawn) yielded an MIC [1] of 6.25 µg/mL (≈ 15.2 µM).
`COc1cc(COc2ccc(C(O)C3CC3)cc2)cc(OC)c1OC` (stereo not drawn) showed an MIC [1] of 12.5 µg/mL (≈ 36.3 µM).
For `O=C(c1ccc(OCc2ccc(OCCN3CCCCC3)cc2)cc1)C1CC1`, the MIC [1] was 12.5 µg/mL (≈ 32.9 µM).
With `CN(C)CCOc1ccc(COc2ccc(C(=O)C3CC3)cc2)cc1` the MIC [1] was greater than 12.5 µg/mL.
In the case of `COc1cc(COc2ccc(C(O)C3CC3)cc2)ccc1OCCN(C(C)C)C(C)C` (stereo not drawn), the MIC [1] is reported as greater than 12.5 µg/mL.
`OC(c1ccc(OCc2cccc(OCCN3CCCCC3)c2)cc1)C1CC1` (stereo not drawn) showed an MIC [1] of 6.25 µg/mL (≈ 16.4 µM).
For `O=C(c1ccc(OCc2cccc([N+](=O)[O-])c2)cc1)C1CC1`, the MIC [1] was 6.25 µg/mL (≈ 21 µM).
For `O=C(c1ccc(OCc2ccc(Br)cc2)cc1)C1CC1`, the MIC [1] was 6.25 µg/mL (≈ 18.9 µM).
With `CN(C)CCOc1ccc(COc2ccc(C(O)C3CC3)cc2)cc1` (stereo not drawn) the MIC [1] was 3.12 µg/mL (≈ 9.14 µM), the IC50 (Vero) was greater than 50 µg/mL and the IC50 [2] was greater than 50 µg/mL. The “Selectivity Index” value [3] was greater than 10, the Selectivity Index [4] was greater than 10 and the Activity [5] was 80%. The MST [6] was 12.85.
For `COc1cc(COc2ccc(C(=O)C3CC3)cc2)ccc1OCCN1CCOCC1`, the MIC [1] was 6.25 µg/mL (≈ 15.2 µM).
In the case of `COc1cc(COc2ccc(C(O)C3CC3)cc2)ccc1OCCN1CCOCC1` (stereo not drawn), the MIC [1] is reported as 12.5 µg/mL (≈ 30.2 µM).
`O=C(c1ccc(OCc2cccc(Br)c2)cc1)C1CC1` showed an MIC [1] of 12.5 µg/mL (≈ 37.7 µM).
With `OC(c1ccc(OCc2cccc(Br)c2)cc1)C1CC1` (stereo not drawn) the MIC [1] was 12.5 µg/mL (≈ 37.5 µM).
With `OC(c1ccc(OCc2ccc(OCCN3CCCCC3)cc2)cc1)C1CC1` (stereo not drawn) the MIC [1] was 3.12 µg/mL (≈ 8.18 µM), the IC50 (Vero) was greater than 50 µg/mL and the IC50 [2] was greater than 50 µg/mL. For the same molecule, the “Selectivity Index” value [3] was greater than 10, the Selectivity Index [4] was greater than 10 and the MIC [7] was greater than 12.5 µg/mL. It also gave an MIC [8] greater than 12.5 µg/mL, an Activity [5] of 98% and an MST [6] of 27.5. For the same molecule, the remaining at 3 h [9] was less than 70%, the MST [10] was 31.62 and the Activity [11] was 9 ×10⁷ /g. It also gave a survival at 100 mg/kg [12] of 50% and a survival at 100 mg/kg [13] of 25%.
Work on `CCCCN(CCCC)CCOc1ccc(C(O)C2CC2)cc1` (stereo not drawn) yielded an MIC [1] of 12.5 µg/mL (≈ 39.1 µM).
For `OC(c1ccc(OCc2ccc(OCc3ccccc3)cc2)cc1)C1CC1` (stereo not drawn), the MIC [1] was 3.12 µg/mL (≈ 8.66 µM), the IC50 (Vero) was greater than 50 µg/mL and the IC50 [2] was greater than 50 µg/mL. For the same molecule, the “Selectivity Index” value [3] was greater than 10, the Selectivity Index [4] was greater than 10 and the Activity [5] was 54%.
With `O=C(c1ccc(OCc2ccc(OCCN3CCOCC3)cc2)cc1)C1CC1` the MIC [1] was 6.25 µg/mL (≈ 16.4 µM).
For `NNC(=O)c1ccncc1` [ISONIAZID], the survival at 25 mg/kg [14] was 100%, the MST [15] was 30 and the MST [16] was 40. The survival at 25 mg/kg [17] was 100%.
With `OC(c1ccc(OCc2ccc(Br)cc2)cc1)C1CC1` (stereo not drawn) the MIC [1] was 6.25 µg/mL (≈ 18.8 µM), the Activity [5] was 88% and the MST [6] was 23.37.
`COc1cc(COc2ccc(C(=O)C3CC3)cc2)ccc1OCCN(C(C)C)C(C)C` gave an MIC [1] greater than 12.5 µg/mL.
With `CC(C)N(CCOc1ccc(COc2ccc(C(=O)C3CC3)cc2)cc1)C(C)C` the MIC [1] was 12.5 µg/mL (≈ 31.6 µM).
For `COc1cc(COc2ccc(C(=O)C3CC3)cc2)ccc1OCCN1CCCCC1`, the MIC [1] was greater than 12.5 µg/mL.
For `CCCCN(CCCC)CCOc1ccc(C(=O)C2CC2)cc1`, the MIC [1] was greater than 12.5 µg/mL.
Molecule `O=[N+]([O-])c1cccc(COc2ccc(C(O)C3CC3)cc2)c1` (stereo not drawn) has an MIC [1] of 6.25 µg/mL (≈ 20.9 µM).
`OC(c1ccc(OCc2ccc(OCCN3CCOCC3)cc2)cc1)C1CC1` (stereo not drawn) gave an MIC [1] of 3.12 µg/mL (≈ 8.14 µM), an IC50 (Vero) greater than 50 µg/mL and an IC50 [2] greater than 50 µg/mL. The “Selectivity Index” value [3] was greater than 10, the Selectivity Index [4] was greater than 10 and the Activity [5] was 89%.
`COc1cc(COc2ccc(C(=O)C3CC3)cc2)cc(OC)c1OC` gave an MIC [1] greater than 12.5 µg/mL.
Work on `CC(C)N(CCOc1ccc(COc2ccc(C(O)C3CC3)cc2)cc1)C(C)C` (stereo not drawn) yielded an MIC [1] of 12.5 µg/mL (≈ 31.4 µM).
In the case of `O=C(c1ccc(OCc2ccc(OCc3ccccc3)cc2)cc1)C1CC1`, the MIC [1] is reported as 1.56 µg/mL (≈ 4.35 µM), the IC50 (Vero) is reported as greater than 50 µg/mL and the IC50 [2] is reported as greater than 50 µg/mL. The “Selectivity Index” value [3] was greater than 10, the Selectivity Index [4] was greater than 10 and the Activity [5] was 0%.
Work on `O=C(c1ccc(OCc2cccc(OCCN3CCCCC3)c2)cc1)C1CC1` yielded an MIC [1] of 12.5 µg/mL (≈ 32.9 µM).
